Compound activity deposited in PubChem by Sanford-Burnham Center for Chemical Genomics.
STEP inh: blocks human striatal-enriched tyrosine phosphatase | P54829 | recombinant STEP, OMFP fluorogenic substrate, fluorescence | inhibition, % at 20 µM | 360,000 tested, 0.25% active;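 active means inhibition at 20 µM, scaled per plate between control wells, above about 37%, limit read from the data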;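 further: 0% = DMSO with enzyme and substrate and 100% = substrate only without enzyme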
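Also added – OMFP at 25 µM · Test system – STEP tyrosine phosphatase · Technique – FITC-channel fluorescence of OMFP product · Schedule – 20 min at room temperature, dark · Evaluation – control-normalized % inhibition with plate pattern correction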
Rpn11 block: blocks the human proteasome subunit Rpn11 | inhibition, % at 20 µM | 360,000 tested, 0.59% active | O00487 | human 26S proteasome, Ub4-pepOG fluorescence polarization; 20S core pre-blocked with epoxomicin;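 active means inhibition at 20 µM, scaled to each plate's controls, above about 33%, limit read from the data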
LMPTP block: blocks human LMPTP phosphatase; AID 651560; 360,000 tested, 0.22% active; inhibition, % at 20 µM; recombinant LMPTP-A, OMFP fluorogenic substrate, fluorescence intensity; P24666;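 active means compounds that cut the enzyme signal by at least half of the control window in the single-dose screen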;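 further: plate controls were DMSO wells with enzyme plus substrate for no effect and substrate without enzyme for full effect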
Target sequence (P24666 whole entry, looked up): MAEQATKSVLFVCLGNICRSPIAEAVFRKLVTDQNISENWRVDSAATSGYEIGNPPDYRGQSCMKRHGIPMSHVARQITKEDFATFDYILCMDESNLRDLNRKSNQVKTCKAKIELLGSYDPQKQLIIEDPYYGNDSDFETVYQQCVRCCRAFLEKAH
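Test system: LMPTP-A phosphatase enzyme. Amount: LMPTP-A at 0.625 nM final in the reaction. Reagent: OMFP substrate, 400 µM final. Times: 50 min at room temperature. Signal: endpoint fluorescence intensity from OMFP dephosphorylation. Read-out basis: % inhibition. Benchmarks: no-enzyme and uninhibited controls.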
DNMT1 inh: DNMT1 (human) enzyme inhibition. DNMT1 molecular beacon, Hinp1I cleavage, fluorescence. AID 588458. inhibition (reported as % activation of signal), % at 10 µM. 360,000 tested, 0.83% active; in the data active means inhibition above about 50%
Scp1 inh: Scp-1 (human) phosphatase inhibition; Q9GZU7; Recombinant Scp1, phosphopeptide, malachite green phosphate absorbance; inhibition, % at 20 µM; 340,000 tested, 0.88% active; AID 493091;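 active means inhibition above about 50% at 20 µM, limit read from the data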;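 further: plate controls were DMSO wells with enzyme for no effect and wells lacking enzyme for full effect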
Target sequence (Q9GZU7 76-261 limits assumed): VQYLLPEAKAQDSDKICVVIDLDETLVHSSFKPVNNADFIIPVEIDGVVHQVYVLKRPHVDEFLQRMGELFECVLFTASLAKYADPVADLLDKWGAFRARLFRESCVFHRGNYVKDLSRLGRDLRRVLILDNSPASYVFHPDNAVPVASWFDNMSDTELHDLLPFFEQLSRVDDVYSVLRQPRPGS
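System: SCP-1 catalytic domain; Reagent: Phospho 17-mer peptide substrate; Doses: one concentration, 20 µM, with 1.0% DMSO; Incubation: 45 min room-temperature reaction, 5 min colour, 30 min stabiliser; Signal: Phosphate-binding colour reagent, absorbance read at 630 nm.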
Starred values were filed as active, the others as inactive; · = not tested or not shown. Hits are enriched below; roughly 2% of the tested compounds scored in any of these assays.

SMILES	STEP inh	Rpn11 block	LMPTP block	DNMT1 inh	Scp1 inh
COC1=CC(=O)c2nc(Cl)ccc2C1=O	-2	12	-1	85*	·
Cc1cc(C)c2c(c1)NC(C(=O)O)C1CC=CC21 (stereo unspecified)	36	-20	43	76*	72*
CCOC(=O)CNS(=O)(=O)c1cc(-c2nn(C)c(=O)c3ccccc23)ccc1C	16	-2	6	21	62*
Cc1ccc(S(=O)(=O)Nc2ccc3c(c2)CC(=O)N([C@H](C)CO)C[C@@H](C)[C@H](CN(C)S(=O)(=O)c2ccccc2)O3)cc1	1	0	0	3	-6
CN1C(=O)[C@H]2[C@@H](/C=C/c3ccccc3)N3C(=O)CN(Cc4ccc(-c5ccccc5)cc4)C(=O)[C@@]3(Cc3ccccc3)[C@H]2C1=O	0	11	1	-8	-4
CC(C)N(C(=O)[C@H]1CC(CC(=O)NCCc2ccccn2)C(=O)N2CCc3c([nH]c4ccccc34)[C@]12C)C(C)C (stereo partly specified)	1	-1	-8	5	0
O=C1/C(=C\c2ccc(-c3ccccc3Cl)o2)SC(=S)N1CC1CCCO1 (stereo unspecified)	-2	0	5	2	8
Cc1noc(C)c1NC(=O)N(C)C[C@H]1Oc2ccc(NC(=O)c3ccncc3)cc2C(=O)N([C@H](C)CO)C[C@@H]1C	-4	2	-3	9	68*
CCOc1ccc(C(=O)NCC(=O)OCc2ccc(F)cc2Cl)cc1	-2	-1	1	-2	0
O=C(O)CCN1C(=O)/C(=C/c2cn(-c3ccccc3)nc2-c2cccs2)SC1=S	74*	34	81*	17	38
Cc1ccc(N=Nc2c(N)nn3c(C)cc(C)nc23)cc1	10	0	0	-4	-24
NC1=C(Cl)C(=O)c2ccc(S(N)(=O)=O)cc2C1=O	9	-4	6	80*	0
Cc1noc(/C=C/c2ccco2)c1S(=O)(=O)N1CCC(C(=O)N(C)Cc2ccccc2)CC1	2	25	2	-3	-12
Cc1nn(C)c(C)c1/C=C(\C#N)S(=O)(=O)c1ccc(F)cc1	-2	-2	-1	4	·
COc1ccc(N/C=C/C(=O)c2ccccc2)cc1	1	3	1	-4	2
COc1ccc(S(=O)(=O)N2CCN(CC(=O)c3ccc(O)c(O)c3)CC2)cc1	2	-17	70*	3	-5
CSc1ccc(S(=O)(=O)NCC(=O)OCC(=O)N2CC(C)CC(C)C2)cc1[N+](=O)[O-] (stereo unspecified)	0	-1	1	1	6
Cn1c(SCC(=O)N/N=C/C=C/c2ccccc2[N+](=O)[O-])nc2ccccc21	2	-2	-3	5	-10
CCCCCCCCN1C(=O)[C@H](CC(=O)N2CCCCC2)C[C@@]2(C(=O)OC)CC(C)(C)CC=C12	·	·	6	·	·
CCOC(=O)c1c(/N=C/N(C)C)sc(/C=N/Nc2ccccc2)c1-c1ccc(Cl)cc1	3	43*	2	-9	-1
O=C(c1ccccc1Cl)N1N=C(c2cccs2)CC1c1cccc(O)c1 (stereo unspecified)	-2	7	2	-5	-11
CN(C)c1ccc(C=Cc2nccc3ccccc23)cc1	-91	-200	2	69*	·
CN(C)c1ccc(/C=C/c2cc[n+](C)cc2)cc1	2	·	7	-16	96*
CCN1/C(=C/C(C)=C/c2sc3ccccc3[n+]2CC)Sc2ccccc21	37	121*	74*	13	-1
COc1ccc(/C=N/Nc2nc(C(=O)O)cs2)cc1	18	6	64*	9	41
SMILES	STEP inh	Rpn11 block	LMPTP block	DNMT1 inh	Scp1 inh
O=C(NCc1ccc2c(c1)OCO2)c1ccccc1Cl	-1	5	-1	2	1
Fc1ccccc1-c1nc(NC2CCCC2)c2ccccc2n1	-2	0	70*	1	-2
COc1ccc(-c2nc3c(c(=O)c4ccccc4n3C)c(=O)n2Cc2ccccc2)cc1	-1	-2	2	16	-4
CC(C)CCCCCCCCCCCCC(=O)NCC(=O)NC1C(C)OC(Nc2ncnc3nc[nH]c23)C(O)C1O (stereo unspecified)	1	2	-1	94*	-8
CS(=O)(=O)Nc1ccc(C(=O)Nc2cccc([N+](=O)[O-])c2)cc1	6	0	1	5	10
NC(CSC(c1ccccc1)(c1ccccc1)c1ccc2c(c1)OCO2)C(=O)O (stereo unspecified)	4	14	2	51*	·
COc1ccc(CNCCCn2cnc3c(SC)ncnc32)cc1	-1	-9	-2	4	·
CN(C)c1ccc(C=c2c3ccccc3n3c2cc(-c2ccccc2)[n+]3C)cc1	11	46*	89*	29	10
CN(C)c1ccc(Sc2ccc3nc(N)nc(N)c3c2)cc1	2	4	51*	-20	·
O=c1cc(O)c2c(=O)n(Cc3ccccc3)c3ccccc3c2o1	6	8	8	2	-11
COC(=O)c1cc(O)cc(OC)c1Oc1cc(C)cc(O)c1C(=O)O	2	·	11	16	58*
C/C(=N\NC(=O)c1cc2ccccc2cc1O)c1cc2ccccc2o1	11	14	9	-15	90*
COc1cccc(CNS(=O)(=O)c2ccc3c(c2)N(C(C)=O)CCO3)c1	42*	-4	9	24	24
O=C(C[n+]1ccc(CCSc2ccc(F)cc2)cc1)c1ccccc1	1	82*	54*	-48	17
FC(F)(F)c1cccc(NC(=S)NC(c2ccccc2)c2ccccc2)c1	4	2	1	-8	-9
CCOc1ccc(NC(=O)c2ccc(CNc3c(NC4CCCCC4)c(=O)c3=O)cc2)cc1	0	10	-1	56*	4
COc1cc(C=c2c3ccccc3n3c2cc(-c2ccccc2)[n+]3C)cc(OC)c1OC	4	13	8	18	10
COc1ccc(-c2nn(-c3ccccc3)cc2/C=C2/SC(=S)N(CCC(=O)O)C2=O)c(C)c1	2	10	7	12	-2
O=C(O)c1cc(O)c2c(c1)[C@@H]([C@H]1c3cc(C(=O)O)cc(O)c3C(=O)c3c(O[C@@H]4O[C@H](CO)[C@@H](O)[C@H](O)[C@H]4O)cccc31)c1cccc(OC3O[C@H](CO)[C@@H](O)[C@H](O)[C@H]3O)c1C2=O (stereo partly specified)	98*	34	92*	98*	92*
O=C(CN1CCN(c2ccccc2F)CC1)c1ccc2cc[nH]c2c1	2	7	67*	-19	2
CC1=NN(c2ccccc2)C(=O)/C1=C\C=C\c1ccccc1	2	10	4	8	-21
Cc1ccc(-c2nc3ccc(Br)cn3c2Cc2cccc(F)c2)cc1	-1	11	1	9	·
COc1ccc2oc(C(=O)NC(C)c3ccccn3)c(C)c2c1 (stereo unspecified)	-3	2	1	-7	-8
C#CCNC(=O)c1csc([C@@H]2O[C@H](CO)[C@@H](O)[C@H]2O)n1	-4	-1	-1	-1	·
COCCN(C(=O)COC(=O)COc1ccc2c(c1)CCC2)c1c(N)n(Cc2ccccc2)c(=O)[nH]c1=O	-3	-1	-1	0	-1
O=C1/C(=C/N(C(=O)c2ccco2)c2ccc(Br)cc2)Sc2ccccc21	1	52*	2	5	-3
